Data from ChEMBL document CHEMBL1148407, “Macrocyclic polyamines deplete cellular ATP levels and inhibit cell growth in human prostate cancer cells” (2004).
pIC50: −log10 of the molar value.

Columns and labels:
DuPro [1] = experiment: Macrocycle level in DuPro cells in 3 days after treatment with 0.5 uM concentration of the compound; Macrocycle level measured in per 10 lakh cells; format: functional, Homo sapiens
How it was run: (§1)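 Log-phase DuPro cells grown in RPMI 1640 with 10% fetal calf serum were exposed to macrocycle at 0.5–4 μM for 3 or 5 days, harvested with trypsin/EDTA and counted. About 1×10^6 cells were washed in cold PBS, extracted in 2% perchloric acid and sonicated. Supernatant was dansylated (modified for ring NH) and analysed by C-18 HPLC with fluorescence detection. Untreated controls were run per experiment.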

DuPro [2] = experiment: Spermine level in DuPro cells in 3 days after treatment with 0.5 uM concentration of the compound; Sm level measured in per 10 lakh cells; format: functional, Homo sapiens; how it was run: as §1
DuPro [3] = experiment: Macrocycle level in DuPro cells in 5 days after treatment with 2 uM concentration of the compound; Macrocycle level measured in per 10 lakh cells; format: functional, Homo sapiens; how it was run: as §1
DuPro [4] = experiment: Macrocycle level in DuPro cells in 5 days after treatment with 0.5 uM concentration of the compound; Macrocycle level measured in per 10 lakh cells; format: functional, Homo sapiens; how it was run: as §1
DuPro [5] = experiment: Macrocycle level in DuPro cells in 3 days after treatment with 2 uM concentration of the compound; Macrocycle level measured in per 10 lakh cells; format: functional, Homo sapiens; how it was run: as §1
DuPro [6] = experiment: Spermidine level in DuPro cells in 5 days after treatment with 0.5 uM concentration of the compound; Spd level measured in per 10 lakh cells; format: functional, Homo sapiens; how it was run: as §1
PC-3 = experiment: Inhibitory effect against growth of PC-3 human prostate cancer cell line; format: functional; conditions: read-out: ID50 (the source's name)
How it was run: (§2)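 MTT growth assay. Trypsinized cells, 500 per well, seeded and incubated overnight at 37 °C in humidified 95% air/5% CO2. Serial macrocycle dilutions added, each concentration in quadruplicate, buffer controls in the outer columns, 6 days (144 h) of exposure. MTT 5 mg/mL added for 4 h, then overnight lysis in SDS/DMF/acetic acid buffer pH 4.8. Absorbance at 570 nm; ID50 derived.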

DuPro [7] = experiment: Macrocycle level in DuPro cells in 5 days after treatment with 1 uM concentration of the compound; Macrocycle level measured in per 10 lakh cells; format: functional, Homo sapiens; how it was run: as §1
DuPro [8] = experiment: Macrocycle level in DuPro cells in 3 days after treatment with 1 uM concentration of the compound; Macrocycle level measured in per 10 lakh cells; format: functional, Homo sapiens; how it was run: as §1
DuPro [9] = experiment: Putrescine level in DuPro cells in 3 days after treatment with 1 uM concentration of the compound; Put level measured in per 10 lakh cells; format: functional, Homo sapiens; how it was run: as §1
DuPro [10] = experiment: Putrescine level in DuPro cells at 5 days after treatment with 2 uM concentration of the compound; Put level measured in per 10 lakh cells; format: functional, Homo sapiens; how it was run: as §1
DuPro [11] = experiment: Macrocycle level in DuPro cells at 3 days after treatment with 2 uM concentration of the compound; Macrocycle level measured in per 10 lakh cells; format: functional, Homo sapiens; how it was run: as §1
DuPro [12] = experiment: Spermine level in DuPro cells in 5 days after treatment with 1 uM concentration of the compound; Sm level measured in per 10 lakh cells; format: functional, Homo sapiens; how it was run: as §1
DuPro [13] = experiment: Putrescine level in DuPro cells at 3 days after treatment with 2 uM concentration of the compound; Put level measured in per 10 lakh cells; format: functional, Homo sapiens; how it was run: as §1
DuPro [14] = experiment: Macrocycle level in DuPro cells at 5 days after treatment with 1 uM concentration of the compound; Macrocycle level measured in per 10 lakh cells; format: functional, Homo sapiens; how it was run: as §1
DuPro [15] = experiment: Macrocycle level in DuPro cells at 5 days after treatment with 2 uM concentration of the compound; Macrocycle level measured in per 10 lakh cells; format: functional, Homo sapiens; how it was run: as §1
DuPro [16] = experiment: Spermine level in DuPro cells in3 days after treatment with 1 uM concentration of the compound; Sm level measured in per 10 lakh cells; format: functional, Homo sapiens; how it was run: as §1
DuPro [17] = experiment: Spermine level in DuPro cells at 5 days after treatment with 2 uM concentration of the compound; Sm level measured in per 10 lakh cells; format: functional, Homo sapiens; how it was run: as §1
DuPro [18] = experiment: Macrocycle level in DuPro cells at 3 days after treatment with 1 uM concentration of the compound; Macrocycle level measured in per 10 lakh cells; format: functional, Homo sapiens; how it was run: as §1
DuPro [19] = experiment: Spermidine level in DuPro cells in 3 days after treatment with 1 uM concentration of the compound; Spd level measured in per 10 lakh cells; format: functional, Homo sapiens; how it was run: as §1
DuPro [20] = experiment: Spermidine level in DuPro cells at 3 days after treatment with 2 uM concentration of the compound; Spd level measured in per 10 lakh cells; format: functional, Homo sapiens; how it was run: as §1
DuPro [21] = experiment: Spermidine level in DuPro cells at 5 days after treatment with 2 uM concentration of the compound; Spd level measured in per 10 lakh cells; format: functional, Homo sapiens; how it was run: as §1
DuPro [22] = experiment: Spermidine level in DuPro cells in 5 days after treatment with 1 uM concentration of the compound; Spd level measured in per 10 lakh cells; format: functional, Homo sapiens; how it was run: as §1
DuPro [23] = experiment: Spermine level in DuPro cells at 3 days after treatment with 2 uM concentration of the compound; Sm level measured in per 10 lakh cells; format: functional, Homo sapiens; how it was run: as §1
DuPro [24] = experiment: Inhibitory effect against growth of DuPro human prostate cancer cell line; format: functional; conditions: read-out: ID50 (the source's name); how it was run: as §2
DuPro [25] = experiment: Macrocycle level in DuPro cells in 3 days after treatment with 4 uM concentration of the compound; Macrocycle level measured in per 10 lakh cells; format: functional, Homo sapiens; how it was run: as §1
DuPro [26] = experiment: Macrocycle level in DuPro cells in 5 days after treatment with 4 uM concentration of the compound; Macrocycle level measured in per 10 lakh cells; format: functional, Homo sapiens; how it was run: as §1

In the case of `CCCCCCCCCCCCCC1CC(=O)NCCCNCCCNCCCN1.Cl.Cl.Cl` (stereo unspecified), the Polyamine level (DuPro [1]) was 47.57 nM, the Polyamine level (DuPro [2]) was 3 pM and the Polyamine level (DuPro [3]) was 42.34 nM. For the same compound, the Polyamine level (DuPro [4]) was 35.91 nM and the Polyamine level (DuPro [5]) was 49.07 nM.
`CCCCCCCCCCCCCC1CC(=O)NCCCNCCCCCNCCCN1.Cl.Cl.Cl` (stereo unspecified) showed a Polyamine level (DuPro [1]) of 26.96 nM, a Polyamine level (DuPro [3]) of 10.24 nM and a Polyamine level (DuPro [6]) of 5 pM. The Polyamine level (DuPro [4]) was 26.84 nM, the pIC50 (PC-3) was 5.94 and the Polyamine level (DuPro [5]) was 17.2 nM.
`CCCCCCCCCCCCCC1CC(=O)NCCCNCCCCNCCCN1.Cl.Cl.Cl` (stereo unspecified) showed a Polyamine level (DuPro [3]) of 21.47 nM, a Polyamine level (DuPro [7]) of 17.2 nM and a Polyamine level (DuPro [8]) of 2.79 nM. It also gave a Polyamine level (DuPro [5]) of 25.07 nM.
For `CCCCCCCCCCCCCC1CC(=O)NCCCNCCCNCCCNCCCN1.Cl.Cl.Cl.Cl` (stereo unspecified), the Polyamine level (DuPro [9]) was 4 pM, the Polyamine level (DuPro [10]) was 0.011 nM and the Polyamine level (DuPro [11]) was 5.99 nM. It also gave a Polyamine level (DuPro [12]) of 0.043 nM, a Polyamine level (DuPro [13]) of 0.02 nM and a Polyamine level (DuPro [14]) of 46.77 nM. The Polyamine level (DuPro [15]) was 49.31 nM, the Polyamine level (DuPro [16]) was 0.088 nM and the Polyamine level (DuPro [17]) was 0.053 nM. It also gave a Polyamine level (DuPro [18]) of 10.09 nM, a Polyamine level (DuPro [19]) of 0.029 nM and a Polyamine level (DuPro [20]) of 0.027 nM. It also gave a Polyamine level (DuPro [21]) of 0.018 nM, a Polyamine level (DuPro [22]) of 0.014 nM and a Polyamine level (DuPro [23]) of 0.094 nM.
Work on `CCCCCCCCCCCCCC1CC(=O)NCCCNCCCCN1.Cl.Cl` (stereo unspecified) yielded a pIC50 (DuPro [24]) of 5.74, a Polyamine level (DuPro [25]) of 22.1 nM and a pIC50 (PC-3) of 5.77. The Polyamine level (DuPro [26]) was 32 nM, the Polyamine level (DuPro [7]) was 24 nM and the Polyamine level (DuPro [8]) was 17 nM.
